The test system of data set [1] is phosphorylation of Akt/PKB (Ser473, Thr308). The experiment in a line: Insulin-stimulated activation of Akt/PKB in cell lines, Western blotting. The following applies: for inhibition of insulin-stimulated phosphorylation of Akt/PKB Ser473 and Thr308: cell lines that lack the H1047R mutation, drug 15 min, then 500 nM insulin 5 min; for inhibition of insulin-stimulated activation of Akt/PKB: MCF7 cells. It counts as cell-based. A digest of the protocol: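 Cells serum-starved overnight, then exposed to test compound or DMSO vehicle for 15 min and stimulated with 500 nM insulin for 5 min. Lysates separated by SDS/PAGE, 20 μg protein per lane except T47D, SK-OV-3 and MCF7, and Western blotted for Akt/PKB phosphorylation.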

Data set [2] relates to panel of 110 protein kinases. The experiment in a line: Protein kinase profiling, panel of 110 protein kinases. It counts as biochemical. The following applies: 10 μM, Supplementary Figure S1.
For the next data set, the target named is p110γ (Homo sapiens, UniProt P48736). The experiment in a line: PI3K. It counts as biochemical. Particulars: read-out: IC50 against p110γ; HTRF assay. For orientation: Time-resolved FRET reads energy transfer from a long-lived donor to a nearby acceptor.
Another data set concerns the target p110δ (Homo sapiens, UniProt O00329). The experiment in a line: PI3K. The following applies: read-out: IC50 against p110δ; HTRF assay. It counts as biochemical.
Another data set has as its target p110α E545K (Homo sapiens, UniProt P42336, E545K). The experiment in a line: PI3K. The class given is biochemical. Particulars: read-out: IC50 against p110α E545K; HTRF assay.
In a further data set the target is p110α (Homo sapiens, UniProt P42336). The experiment in a line: PI3K. The class given is biochemical. Particulars: read-out: IC50 against p110α; HTRF assay.
The target in the next data set is p110α H1047R (Homo sapiens, UniProt P42336, H1047R). The experiment in a line: PI3K. Particulars: read-out: IC50 against p110α H1047R; HTRF assay. The class given is biochemical.
In data set [3] the test system is Akt/PKB activation in PTEN-deficient cell lines. Particulars: cited from earlier work.
Data set [4] is described as follows: Plasma pharmacokinetics in mice. The class given is in vivo, CD-1 mice. The following applies: male, CD-1, mouse, ip, 10 mg/kg.
The next data set has as its system U87MG xenograft. The experiment in a line: U87MG tumour xenograft efficacy and toxicity. It counts as in vivo, Rag1−/− or NIH-III mice. Particulars: QD×14, BEZ-235 15 mg/kg, A66 100 mg/kg. The gist of the method: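 U87MG cells (5×10^6, s.c. in PBS) in SPF Rag1−/− or NIH-III mice; treatment started at tumours of about 7 mm. Daily i.p. dosing for 14 days (10 ml/kg, free base). Test compound in 20% hydroxypropyl-β-cyclodextrin; reference inhibitor in 10% ethanol; controls given vehicle. Caliper volume (L×w²)×π/6; daily body weight and toxicity checks; mice killed at >20% weight loss.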

The test system of a further data set is SK-OV-3 xenograft. Briefly: SK-OV-3 tumour xenograft efficacy and toxicity. The class given is in vivo, Rag1−/− or NIH-III mice. The following applies: QD×21, BEZ-235 15 mg/kg, A66 100 mg/kg. The gist of the method:
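SPF Rag1−/− or NIH-III mice, 5×10^6 SK-OV-3 cells s.c. in PBS; dosing began at about 7 mm tumours. I.p., 10 ml/kg. Test compound (20% hydroxypropyl-β-cyclodextrin): 100 mg/kg QD×21 or 75 mg/kg BID×16, injections ≥~8 h apart. Reference inhibitor (10% ethanol): 15 mg/kg QD×21. Vehicle controls; 7–8 mice/group. Caliper volume (L×w²)×π/6; daily body weight; final-day TGI; ANOVA-Bonferroni.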

The next data set concerns HCT-116 xenograft. Briefly: HCT-116 tumour xenograft efficacy and toxicity. The class given is in vivo, Rag1−/− or NIH-III mice. The following applies: QD×7, BEZ-235 10 mg/kg, A66 100 mg/kg. A digest of the protocol: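 HCT-116 xenografts from 5×10^6 cells s.c. in PBS, in SPF Rag1−/− or NIH-III mice. Once-daily i.p. dosing for 7 days from tumours of about 7 mm. Test compound in 20% hydroxypropyl-β-cyclodextrin; reference inhibitor at 10 mg/kg in 10% ethanol; vehicle controls. Caliper volumes by (L×w²)×π/6; daily weights; euthanasia if weight loss exceeded 20%.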

What is called pIC50 is the negative decadic logarithm of the IC50, by convention in mol/L. A word on the AUC: it is concentration integrated over time. High values mean high exposure, low ones low exposure. A word on the Cmax: it is the highest concentration seen after dosing. One may read the Tmax as the time from dosing to the highest level. A word on the half-life: it is the time needed for the level to fall by half in the phase considered. Low values mean fast loss, high ones slow loss.

pIC50: −log10 of the molar value. “And” between values parts separate entries of the source, which are not always exact repeats. Equal entries are not always repeated. Where only a bound is given, the exact number is not on record here.

Chain of p110γ (P48736 whole entry): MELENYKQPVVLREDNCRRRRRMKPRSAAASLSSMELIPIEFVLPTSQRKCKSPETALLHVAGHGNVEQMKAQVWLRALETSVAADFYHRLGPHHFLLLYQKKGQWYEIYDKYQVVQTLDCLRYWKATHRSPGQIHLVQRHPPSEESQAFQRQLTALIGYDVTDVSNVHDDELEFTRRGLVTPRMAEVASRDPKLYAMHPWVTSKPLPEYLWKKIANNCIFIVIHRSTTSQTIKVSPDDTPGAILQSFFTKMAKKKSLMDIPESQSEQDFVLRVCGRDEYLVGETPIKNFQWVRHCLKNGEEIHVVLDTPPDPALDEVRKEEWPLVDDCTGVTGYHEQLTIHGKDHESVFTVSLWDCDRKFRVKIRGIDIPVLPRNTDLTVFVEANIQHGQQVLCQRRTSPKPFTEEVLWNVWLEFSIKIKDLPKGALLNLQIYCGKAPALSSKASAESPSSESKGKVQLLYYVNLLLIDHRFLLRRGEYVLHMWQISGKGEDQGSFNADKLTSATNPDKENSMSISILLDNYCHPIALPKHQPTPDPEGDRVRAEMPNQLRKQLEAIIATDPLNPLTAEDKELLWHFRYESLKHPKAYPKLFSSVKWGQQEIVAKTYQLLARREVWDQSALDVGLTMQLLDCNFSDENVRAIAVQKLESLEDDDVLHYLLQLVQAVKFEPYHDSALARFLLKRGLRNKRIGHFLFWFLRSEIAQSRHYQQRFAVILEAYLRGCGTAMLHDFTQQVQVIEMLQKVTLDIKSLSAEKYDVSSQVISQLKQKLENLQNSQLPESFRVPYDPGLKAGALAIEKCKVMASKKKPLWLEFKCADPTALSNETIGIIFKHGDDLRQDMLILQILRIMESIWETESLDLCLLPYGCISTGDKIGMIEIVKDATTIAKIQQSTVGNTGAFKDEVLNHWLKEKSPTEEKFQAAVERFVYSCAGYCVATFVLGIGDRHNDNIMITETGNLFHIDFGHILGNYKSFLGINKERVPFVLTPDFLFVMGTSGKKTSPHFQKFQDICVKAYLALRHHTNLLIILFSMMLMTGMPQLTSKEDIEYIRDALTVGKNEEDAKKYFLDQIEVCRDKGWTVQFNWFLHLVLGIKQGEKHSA
Chain of p110α E545K (P42336 whole entry E545K): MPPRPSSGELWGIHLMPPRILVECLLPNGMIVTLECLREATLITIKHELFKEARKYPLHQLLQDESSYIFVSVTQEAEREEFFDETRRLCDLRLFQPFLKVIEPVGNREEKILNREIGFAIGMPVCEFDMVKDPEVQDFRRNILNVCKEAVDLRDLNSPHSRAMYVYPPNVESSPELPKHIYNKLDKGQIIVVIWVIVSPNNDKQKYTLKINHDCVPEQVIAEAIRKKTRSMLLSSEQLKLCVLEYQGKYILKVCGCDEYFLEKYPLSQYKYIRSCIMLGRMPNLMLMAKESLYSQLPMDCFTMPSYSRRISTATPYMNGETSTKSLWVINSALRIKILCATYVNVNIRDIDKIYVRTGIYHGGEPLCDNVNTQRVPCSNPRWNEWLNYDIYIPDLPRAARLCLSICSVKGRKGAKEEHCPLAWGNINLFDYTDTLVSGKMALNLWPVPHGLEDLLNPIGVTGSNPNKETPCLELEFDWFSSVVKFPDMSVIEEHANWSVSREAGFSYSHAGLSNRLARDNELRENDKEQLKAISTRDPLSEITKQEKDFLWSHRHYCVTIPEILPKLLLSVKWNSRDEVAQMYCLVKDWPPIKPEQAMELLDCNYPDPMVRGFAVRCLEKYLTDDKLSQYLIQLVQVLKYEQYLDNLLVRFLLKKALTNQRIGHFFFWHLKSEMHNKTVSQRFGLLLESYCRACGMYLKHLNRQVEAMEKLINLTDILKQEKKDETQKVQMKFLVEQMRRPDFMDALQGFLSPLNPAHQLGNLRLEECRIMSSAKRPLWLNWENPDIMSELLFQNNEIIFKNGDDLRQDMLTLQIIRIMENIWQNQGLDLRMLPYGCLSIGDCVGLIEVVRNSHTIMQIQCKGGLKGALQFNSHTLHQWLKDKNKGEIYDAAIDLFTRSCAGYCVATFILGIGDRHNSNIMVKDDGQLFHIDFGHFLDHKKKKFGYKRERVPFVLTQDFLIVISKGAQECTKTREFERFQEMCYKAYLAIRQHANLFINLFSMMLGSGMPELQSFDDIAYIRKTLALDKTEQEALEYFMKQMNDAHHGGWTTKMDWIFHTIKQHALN
Chain of p110α E545K (P27986 whole entry partner): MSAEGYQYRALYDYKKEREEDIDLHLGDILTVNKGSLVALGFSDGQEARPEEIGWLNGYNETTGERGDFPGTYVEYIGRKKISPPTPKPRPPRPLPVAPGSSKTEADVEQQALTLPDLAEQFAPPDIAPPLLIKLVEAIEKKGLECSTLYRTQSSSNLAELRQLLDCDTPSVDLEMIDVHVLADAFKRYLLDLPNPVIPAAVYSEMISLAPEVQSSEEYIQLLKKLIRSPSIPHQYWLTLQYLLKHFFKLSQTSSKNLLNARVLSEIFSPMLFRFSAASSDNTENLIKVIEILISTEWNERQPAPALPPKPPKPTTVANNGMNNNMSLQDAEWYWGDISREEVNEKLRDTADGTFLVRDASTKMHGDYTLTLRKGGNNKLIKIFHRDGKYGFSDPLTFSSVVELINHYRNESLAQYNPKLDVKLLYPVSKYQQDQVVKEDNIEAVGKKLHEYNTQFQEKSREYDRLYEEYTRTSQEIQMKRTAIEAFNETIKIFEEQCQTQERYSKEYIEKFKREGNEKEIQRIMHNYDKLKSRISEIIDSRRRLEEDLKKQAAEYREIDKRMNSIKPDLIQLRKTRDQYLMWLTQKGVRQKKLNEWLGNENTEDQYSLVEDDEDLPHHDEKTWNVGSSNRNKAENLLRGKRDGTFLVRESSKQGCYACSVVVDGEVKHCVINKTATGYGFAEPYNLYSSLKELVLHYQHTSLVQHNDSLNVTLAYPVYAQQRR
Chain of p110α (P42336 whole entry): as the sequence (P42336 whole entry E545K) above, with K545E counted along it
Chain of p110α (P27986 whole entry partner): as the sequence (P27986 whole entry partner) above
Chain of p110δ (O00329 whole entry): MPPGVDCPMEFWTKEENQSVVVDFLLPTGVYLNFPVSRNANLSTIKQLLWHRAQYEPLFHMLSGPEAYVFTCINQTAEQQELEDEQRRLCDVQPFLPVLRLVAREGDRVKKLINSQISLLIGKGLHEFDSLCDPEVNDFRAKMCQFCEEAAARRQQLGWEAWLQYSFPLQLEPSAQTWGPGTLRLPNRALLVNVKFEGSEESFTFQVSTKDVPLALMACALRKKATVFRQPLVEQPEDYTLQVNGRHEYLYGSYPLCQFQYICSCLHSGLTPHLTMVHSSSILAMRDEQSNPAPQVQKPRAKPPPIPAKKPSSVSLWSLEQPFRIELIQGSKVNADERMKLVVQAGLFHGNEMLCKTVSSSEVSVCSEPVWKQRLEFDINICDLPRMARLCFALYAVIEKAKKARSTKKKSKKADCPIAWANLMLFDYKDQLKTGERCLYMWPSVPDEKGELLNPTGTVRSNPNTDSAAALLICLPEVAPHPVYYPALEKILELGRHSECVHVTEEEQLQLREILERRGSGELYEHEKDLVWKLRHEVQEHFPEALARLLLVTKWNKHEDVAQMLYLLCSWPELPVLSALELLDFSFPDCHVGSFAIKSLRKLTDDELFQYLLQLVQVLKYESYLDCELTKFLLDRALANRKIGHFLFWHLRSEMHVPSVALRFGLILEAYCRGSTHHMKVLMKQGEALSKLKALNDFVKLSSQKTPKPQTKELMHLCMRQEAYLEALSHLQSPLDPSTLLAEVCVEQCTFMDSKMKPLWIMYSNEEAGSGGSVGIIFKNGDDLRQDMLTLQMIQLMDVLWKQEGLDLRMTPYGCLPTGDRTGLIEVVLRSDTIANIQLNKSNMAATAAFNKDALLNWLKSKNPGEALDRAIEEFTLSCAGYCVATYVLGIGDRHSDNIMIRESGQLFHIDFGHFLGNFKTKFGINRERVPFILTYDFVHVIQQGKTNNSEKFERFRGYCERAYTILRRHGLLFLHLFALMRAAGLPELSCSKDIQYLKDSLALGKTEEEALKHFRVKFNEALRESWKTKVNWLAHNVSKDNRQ
Chain of p110δ (P27986 whole entry partner): as the sequence (P27986 whole entry partner) above
Chain of p110α H1047R (P42336 whole entry H1047R): as the sequence (P42336 whole entry E545K) above, with K545E, H1047R counted along it
Chain of p110α H1047R (P27986 whole entry partner): as the sequence (P27986 whole entry partner) above

As to `Cc1ccccc1-n1c(Cn2cnc3c(N)ncnc32)nc2cccc(C)c2c1=O` [IC87114], the “inhibition of insulin-stimulated phosphorylation of Akt/PKB Ser473 and Thr308” value in [1] is listed as “not inhibited”. The “inhibitory effects on panel of 110 protein kinases” value (“inhibitory effects on panel” below) in data set [2] is “do not have any major effects”.

`Cc1ccc([N+](=O)[O-])cc1S(=O)(=O)N(C)/N=C/c1cnc2ccc(Br)cn12` [PIK-75]: in data set [1], the “inhibition of insulin-stimulated activation of Akt/PKB” value is reported as “partial inhibitory effect”; the “inhibition of insulin-stimulated phosphorylation of Akt/PKB Ser473 and Thr308” value is on record as “less effective”. The pIC50 at p110γ is 7.48. For the same compound, in data set [2], the “inhibitory effects on panel” value was “inhibited a large number of protein kinases”.

Regarding `COC[C@H]1OC(=O)c2coc3c2[C@@]1(C)C1=C(C3=O)[C@@H]2CCC(=O)[C@@]2(C)C[C@H]1OC(C)=O` [wortmannin], the “inhibition of insulin-stimulated phosphorylation of Akt/PKB Ser473 and Thr308” value in data set [1] was “effective”.

As to `Cc1cc(C(C)Nc2ccccc2)c2nc(N3CCOCC3)cc(=O)n2c1` (stereo not shown) [TGX-221], the pIC50 on p110δ is 6.89; on p110α E545K, less than 6.00; at p110α it was less than 6.00; on p110α H1047R, less than 6.00; on p110γ, less than 5.90. Moreover, in [1], the “inhibition of insulin-stimulated activation of Akt/PKB” value is “partial inhibitory effect”. In [1], the “inhibition of insulin-stimulated phosphorylation of Akt/PKB Ser473 and Thr308” value is on record as “not inhibited”. The “concentration required to induce reduction in Akt/PKB activation” value in data set [3] is 2 µM. The “inhibitory effects on panel” value in data set [2] is reported as “do not have any major effects”.

For the compound `Cn1c(=O)n(-c2ccc(C(C)(C)C#N)cc2)c2c3cc(-c4cnc5ccccc5c4)ccc3ncc21` [BEZ-235], in data set [4], the AUC was 7.33 µM·h, the highest level (Cmax) was 1860 nM, the Tmax turned out to be 0.25 h and the half-life was 2.73 h. In addition, the “effect on tumour volume / growth” value with U87MG xenograft (U87MG xenograft) is reported as “significantly reduced”. In addition, in the data set with U87MG xenograft (U87MG, intraperitoneal), the “BWL nadir (%)” value is listed as −8.4±5.4% and the Number of deaths/n is given as 0/5. Also, the “body weight loss / tolerability” value with SK-OV-3 xenograft is on record as “moderate body weight loss”. Also, in the data set on SK-OV-3 xenograft (intraperitoneal), the “BWL nadir (%)” value is on record as −9.5±6.6%; the Number of deaths/n entry is “four and 4/7”. Further, in the data set with HCT-116 xenograft (HCT-116, intraperitoneal), the “BWL nadir (%)” value is −5.9±1.8% and the Number of deaths/n is 0/7. In addition, the “effect on tumour volume” value in the data set on HCT-116 xenograft (HCT-116 xenograft) is “had no effect”.

On to `O=c1cc(N2CCOCC2)oc2c(-c3ccccc3)cccc12` [LY294002], for which the “inhibition of phosphorylation of Akt/PKB Ser473 and Thr308” value in data set [1] (all cell lines tested) is given as “sensitive”. Also, in data set [1], the “inhibition of insulin-stimulated phosphorylation of Akt/PKB Ser473 and Thr308” value was “effective”.

(Values after publication PMC3174055 (Biochemical Journal, 2011).)
